From ChEMBL document CHEMBL1139374, “Multivalent scaffolds for affinity maturation of small molecule cell surface binders and their application to prostate tumor targeting” (J Med Chem, 2009)
Activity calls are given as the source filed them. No cut-off for these calls is given here.

Tests used:
[1] = target: T1, Glutamate carboxypeptidase 2 (Homo sapiens, UniProt Q04609); assay: Binding affinity to PSMA in human LNCaP cells assessed as cell surface binding in phosphate-buffered saline buffer; assay type: cell-based
Outline: (§1)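 Live-cell homologous competition; cells grown in RPMI 1640 with 10% FBS at 37°C and 5% CO2. Cells washed twice in ice-cold TBS pH 7.4, then held 20 min at 4°C with 0.02 MBq 99mTc-labeled tracer, with or without test compound, in TBS, PBS or 100% calf serum. Washed three times in TBS, gamma-counted, affinity taken from curve fit; mean ± S.D.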

[2] = target: T1, Glutamate carboxypeptidase 2; assay: Binding affinity to PSMA in human LNCaP cells assessed as cell surface binding in Tris-buffered saline buffer; assay type: cell-based
Outline: (§2)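 Cells washed twice in ice-cold TBS pH 7.4, then held 20 min at 4°C with 0.02 MBq 99mTc-labeled tracer, with or without test compound, in TBS, PBS or 100% calf serum. Washed three times in TBS, gamma-counted, affinity taken from curve fit; mean ± S.D.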

[3] = target: T1, Glutamate carboxypeptidase 2; assay: Binding affinity to PSMA in human LNCaP cells assessed as cell surface binding in presence of 100% calf serum; assay type: cell-based; outline: as §1
[4] = target: T1, Glutamate carboxypeptidase 2; assay: Binding affinity to PSMA in human PC3 cells assessed as cell surface binding in Tris-buffered saline buffer; assay type: cell-based; conditions: for Activity: PC-3; outline: as §2
[5] = target: T1, Glutamate carboxypeptidase 2; assay: Binding affinity to PSMA in living human LNCaP cells assessed as cell surface binding at 2 uM in presence of 100% calf serum by NIR fluorescence imaging; assay type: cell-based
Outline: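 Exponentially growing LNCaP cells at 75% confluence on glass coverslips, exposed to 2 μM compound in 0.2 mL 100% calf serum for 20 min at room temperature. Washed three times in serum, fixed in 2% paraformaldehyde 10 min, permeabilized with PBS-0.1% Tween-20 and mounted. Phase-contrast and NIR images taken on a four-channel NIR fluorescence microscope at identical exposure and normalization.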
Target sequence in this assay (Q04609 whole entry, looked up): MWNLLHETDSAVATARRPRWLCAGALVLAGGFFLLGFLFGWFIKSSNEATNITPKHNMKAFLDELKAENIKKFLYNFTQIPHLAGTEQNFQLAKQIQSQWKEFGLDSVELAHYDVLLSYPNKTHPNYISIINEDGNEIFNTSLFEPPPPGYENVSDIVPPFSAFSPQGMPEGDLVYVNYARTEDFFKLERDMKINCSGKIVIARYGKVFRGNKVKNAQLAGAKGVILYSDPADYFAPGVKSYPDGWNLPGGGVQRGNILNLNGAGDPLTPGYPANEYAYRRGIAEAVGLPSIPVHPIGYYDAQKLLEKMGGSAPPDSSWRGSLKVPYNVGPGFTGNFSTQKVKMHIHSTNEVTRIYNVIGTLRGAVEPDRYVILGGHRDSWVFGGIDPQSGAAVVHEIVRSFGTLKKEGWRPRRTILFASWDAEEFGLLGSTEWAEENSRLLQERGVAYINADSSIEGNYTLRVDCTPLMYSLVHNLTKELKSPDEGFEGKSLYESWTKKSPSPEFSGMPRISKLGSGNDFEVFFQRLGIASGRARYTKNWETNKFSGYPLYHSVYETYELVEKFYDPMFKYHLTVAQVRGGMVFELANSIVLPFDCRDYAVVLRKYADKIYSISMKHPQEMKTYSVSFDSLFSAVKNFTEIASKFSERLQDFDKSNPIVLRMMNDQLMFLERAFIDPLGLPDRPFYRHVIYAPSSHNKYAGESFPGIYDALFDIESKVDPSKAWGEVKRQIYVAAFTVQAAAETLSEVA

[6] = target: T1, Glutamate carboxypeptidase 2; assay: Binding affinity to PSMA in human PC3 cells assessed as cell surface binding in phosphate-buffered saline buffer; assay type: cell-based; outline: as §1
[7] = target: T1, Glutamate carboxypeptidase 2; assay: Binding affinity to PSMA in human PC3 cells assessed as cell surface binding in presence of 100% calf serum; assay type: cell-based, PC-3; outline: as §1
Target sequence in this assay (Q04609 whole entry): as the sequence (Q04609 whole entry, looked up) above

Row | Compound | Kd [1] | Kd [2] | Activity [4] | Activity [2] | Activity [3] | further results
1 | CC1(C)C(/C=C/C2=C(Oc3ccc(S(=O)(=O)O)cc3)C(=C/C=C3/N(CCCCS(=O)(=O)O)c4ccc(S(=O)(=O)[O-])cc4C3(C)C)/CCC2)=[N+](CCCCCC(=O)NCCCCCC(=O)NC23CC4(CCC=O)CC(CCC(=O)N[C@@H](CCP(=O)(O)CC(CCC(=O)O)C(=O)O)C(=O)O)(CC(CCC(=O)N[C@@H](CCP(=O)(O)CC(CCC(=O)O)C(=O)O)C(=O)O)(C4)C2)C3)c2ccc(S(=O)(=O)O)cc21 (stereo partly specified) | 1900 pM | 1300 pM |  |  |  | Kd [3]: 1700 pM
2 | CC1(C)C(/C=C/C2=C(Oc3ccc(S(=O)(=O)[O-])cc3)C(=C/C=C3/N(CCCCS(=O)(=O)O)c4ccccc4C3(C)C)/CCC2)=[N+](CCCCCC(=O)O)c2ccccc21 |  |  | inactive | inactive |  | Activity [5]: 100%
3 | NC12CC3(CCC(=O)O)CC(CCC(=O)O)(C1)CC(CCC(=O)O)(C2)C3 |  |  | inactive | inactive |  | Activity [1]: inactive; Activity ([6]; PC-3): inactive
4 | CC1(C)C(C=CC2=C(Oc3ccc(S(=O)(=O)O)cc3)/C(=C/C=C3/N(CCCCCC(=O)N[C@@H](CCP(=O)(O)CC(CCC(=O)O)C(=O)O)C(=O)O)c4ccc(S(=O)(=O)[O-])cc4C3(C)C)CCC2)=[N+](CCCCS(=O)(=O)O)c2ccc(S(=O)(=O)O)cc21 (stereo partly specified) |  | 3600 pM |  |  |  | 
5 | CC(C)(C)OC(=O)NC12CC3(CCC(=O)N[C@@H](CCP(=O)(O)CC(CCC(=O)O)C(=O)O)C(=O)O)CC(CCC(=O)N[C@@H](CCP(=O)(O)CC(CCC(=O)O)C(=O)O)C(=O)O)(CC(CCC(=O)N[C@@H](CCP(=O)(O)CC(CCC(=O)O)C(=O)O)C(=O)O)(C3)C1)C2 (stereo partly specified) | 800 pM | 600 pM |  |  | 0.9 nM | Kd [4]: 200 pM; Kd [6]: 300 pM; Kd [7]: 600 pM
6 | CC1(C)C(/C=C/C2=C(Oc3ccc(S(=O)(=O)O)cc3)C(=C/C=C3/N(CCCCS(=O)(=O)O)c4ccc(S(=O)(=O)O)cc4C3(C)C)/CCC2)=[N+](CCCCCC(=O)NCCCCCC(=O)NC23CC4(CCC(=O)N[C@@H](CCP(=O)(O)CC(CCC(=O)O)C(=O)O)C(=O)O)CC(CCC(=O)N[C@@H](CCP(=O)(O)CC(CCC(=O)O)C(=O)O)C(=O)O)(CC(CCC(=O)N[C@@H](CCP(=O)(O)CC(CCC(=O)O)C(=O)O)C(=O)O)(C4)C2)C3)c2ccc(S(=O)(=O)[O-])cc21 (stereo partly specified) | 500 pM | 500 pM |  |  | 0.4 nM | 
7 | CC1(C)C(/C=C/C2=C(Oc3ccc(S(=O)(=O)O)cc3)C(=C/C=C3/N(CCCCS(=O)(=O)O)c4ccc(S(=O)(=O)[O-])cc4C3(C)C)/CCC2)=[N+](CCCCCC(=O)NCCCCCC(=O)NC23CC4(CCC=O)CC(CCC=O)(CC(CCC(=O)N[C@@H](CCP(=O)(O)CC(CCC(=O)O)C(=O)O)C(=O)O)(C4)C2)C3)c2ccc(S(=O)(=O)O)cc21 (stereo partly specified) |  | 5400 pM |  |  |  | 
8 | N[C@@H](CCP(=O)(O)CC(CCC(=O)O)C(=O)O)C(=O)O (stereo partly specified) |  | 10500 pM |  |  | inactive | Activity [1]: inactive
9 | CC1(C)C(/C=C/C2=C(Oc3ccc(S(=O)(=O)O)cc3)C(=C/C=C3/N(CCCCS(=O)(=O)O)c4ccc(S(=O)(=O)O)cc4C3(C)C)/CCC2)=[N+](CCCCCC(=O)NCCCCCC(=O)NC23CC4(CCC=O)CC(CCC=O)(CC(CCC(=O)N[C@@H](CCP(=O)(O)CC(CCC(=O)O)C(=O)O)C(=O)O)(C4)C2)C3)c2ccc(S(=O)(=O)[O-])cc21 (stereo partly specified) |  |  |  |  | inactive | Activity [1]: inactive
10 | CC1(C)C(/C=C/C2=C(Oc3ccc(S(=O)(=O)[O-])cc3)C(=C/C=C3/Nc4ccccc4C3(C)C)/CCC2)=[N+](CCCCCC(=O)NC23CC4(CCC(=O)N[C@@H](CCP(=O)(O)CC(CCC(=O)O)C(=O)O)C(=O)O)CC(CCC(=O)N[C@@H](CCP(=O)(O)CC(CCC(=O)O)C(=O)O)C(=O)O)(CC(CCC(=O)N[C@@H](CCP(=O)(O)CC(CCC(=O)O)C(=O)O)C(=O)O)(C4)C2)C3)c2ccccc21 (stereo partly specified) | 300 pM | 200 pM |  |  |  | Activity [5]: 100%; Kd [3]: 300 pM
11 | CC1(C)C(/C=C/C2=C(Oc3ccc(S(=O)(=O)O)cc3)C(=C/C=C3/N(CCCCS(=O)(=O)O)c4ccc(S(=O)(=O)O)cc4C3(C)C)/CCC2)=[N+](CCCCCC(=O)N[C@@H](CCP(=O)(O)CC(CCC(=O)O)C(=O)O)C(=O)O)c2ccc(S(=O)(=O)[O-])cc21 (stereo partly specified) |  |  |  |  | inactive | Activity [1]: inactive
12 | CC(C)(C)OC(=O)NCCCCCC(=O)NC12CC3(CCC(=O)N[C@@H](CCP(=O)(O)CC(CCC(=O)O)C(=O)O)C(=O)O)CC(CCC(=O)N[C@@H](CCP(=O)(O)CC(CCC(=O)O)C(=O)O)C(=O)O)(CC(CCC(=O)N[C@@H](CCP(=O)(O)CC(CCC(=O)O)C(=O)O)C(=O)O)(C3)C1)C2 (stereo partly specified) | 500 pM | 400 pM |  |  |  | Kd [3]: 700 pM
13 | CC1(C)C(/C=C/C2=C(Oc3ccc(S(=O)(=O)[O-])cc3)C(=C/C=C3\N(CCCCS(=O)(=O)O)c4ccccc4C3(C)C)/CCC2)=[N+](CCCCCC(=O)NC23CC4(CCC(=O)O)CC(CCC(=O)O)(CC(CCC(=O)O)(C4)C2)C3)c2ccccc21 |  |  | inactive | inactive |  | 
14 | CC1(C)C(/C=C/C2=C(Oc3ccc(S(=O)(=O)O)cc3)C(=C/C=C3/N(CCCCS(=O)(=O)O)c4ccc(S(=O)(=O)O)cc4C3(C)C)/CCC2)=[N+](CCCCCC(=O)O)c2ccc(S(=O)(=O)[O-])cc21 |  |  | inactive | inactive |  | 
15 | CC1(C)C(/C=C/C2=C(Oc3ccc(S(=O)(=O)O)cc3)C(=C/C=C3/N(CCCCS(=O)(=O)O)c4ccc(S(=O)(=O)O)cc4C3(C)C)/CCC2)=[N+](CCCCCC(=O)NCCCCCC(=O)NC23CC4(CCC(=O)O)CC(CCC(=O)O)(CC(CCC(=O)O)(C4)C2)C3)c2ccc(S(=O)(=O)[O-])cc21 |  |  | inactive | inactive |  | 
